Activity calls are given as the source filed them.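 The calls were made as follows, unless noted: active = viability loss from added drug above about 55%, and viability with drug at most 40%, in both replicates (limit read from the data, passing the limit was not always enough); inconclusive = both conditions met in only one replicate; inactive = neither replicate meets both conditions.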

Experiment [1] is described as follows: Her2 expression decrease, cell viability multiplex – SKBR3 breast tumor cells, AlphaScreen, ATP viability, primary screen (AID 461;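 active = Her2 level under about 52% in both replicate screens, with viability over 70% of control, limit read from the data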;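 as to Her2 level: lower value means less Her2 protein in the cells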;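 as to viability: percent of carrier control wells set as 100% viability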). The note with it: SKBR3 Her2 protein level, 18-24 h, measured here: SKBR3 viability, ATP luminescence, at 10 µM.
In experiment [2] the target is Receptor tyrosine-protein kinase erbB-2 (Homo sapiens) (UniProt P04626). Described as above. To be noted: 18-24 h, at 10 µM, stronger effect = lower value.
The nature of experiment [3]: reduced viability of SK-BR-3 breast cancer cells – cell-based, 24 h, human, pilot screen (AID 572;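 active = viability at or below 10% of carrier control in both of two separate runs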;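 also: compound exposure lasted between 18 and 24 h rather than exactly 24 h; 100% = carrier-treated control wells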). To be noted: SK-BR-3 viability, CellTiter-Glo luminescence, at 10 µM, stronger effect = lower value.
Experiment [4] is described as follows: HUVEC growth inhibition – cell-based, human, primary screen (AID 575;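 active = viability at or below 30% in both replicate assays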;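 also: 100% = median of untreated cell wells with 0.1% DMSO on each plate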). The note with it: HUVEC proliferation, CellTiter-Glo luminescence, 72 h; at 10 µM; stronger effect = lower value. A digest of the protocol: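 Test system: HUVEC primary cells. Quantity: 1250 endothelial cells in each well. Dosing: single-point 10 µM, DMSO 0.1% final. Incubation: 72 h treatment at 37 °C. Measured by: CTG luminescence. Control set: DMSO cell controls and MePR drug controls. Plate: collagen-coated 384-well format.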

Experiment [5] can be described thus: H69AR cell proliferation blockers – human, duplicate replicates, primary screen (AID 580;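 active = viability at or under a set limit in both replicates, limit being median viability minus 3 SD, cut at about 48% in these data, passing the limit was not always enough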;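 also: 100% = mean luminescence of untreated wells and 0% = no signal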). The note with it: H69AR lung tumor cells viability, ATP luminescence, 72 h; at 10 µM; stronger effect = lower value.
Experiment [6] can be described thus: MRP1 drug-resistance reversers in H69AR cells – cell-based, doxorubicin co-treatment, pilot screen (AID 601). The note with it: CellTiter-Glo, 72 h, at 10 µM; for differential viability (reversal): stronger effect = higher value.
Experiment [7] in a line: yeast transport mutant growth inhibition pilot in 384-well plates, post-Golgi transport modulator project (AID 636; in the data active = inhibition above about 31%). To be noted: absorbance 615 nm, about 18 h, stronger effect = higher value.
Experiment [8] is described as follows: growth suppression of yeast trafficking mutant, preliminary HTS, modulators of trafficking downstream of Golgi apparatus project, 1536-format plate, OD 615 nm (AID 637; in the data active = inhibition above about 30%). The note with it: yeast transport mutant growth, absorbance 615 nm, 18 h; stronger effect = higher value.
The mark [9] stands for this setting: H69AR cells + 2 uM doxorubicin, measured here: viability with 2 uM doxorubicin, stronger effect = lower value.
Where [10] appears, read: H69AR cells, compound alone cytotoxicity.

Chain of Receptor tyrosine-protein kinase erbB-2 (Homo sapiens) (P04626 whole entry, looked up): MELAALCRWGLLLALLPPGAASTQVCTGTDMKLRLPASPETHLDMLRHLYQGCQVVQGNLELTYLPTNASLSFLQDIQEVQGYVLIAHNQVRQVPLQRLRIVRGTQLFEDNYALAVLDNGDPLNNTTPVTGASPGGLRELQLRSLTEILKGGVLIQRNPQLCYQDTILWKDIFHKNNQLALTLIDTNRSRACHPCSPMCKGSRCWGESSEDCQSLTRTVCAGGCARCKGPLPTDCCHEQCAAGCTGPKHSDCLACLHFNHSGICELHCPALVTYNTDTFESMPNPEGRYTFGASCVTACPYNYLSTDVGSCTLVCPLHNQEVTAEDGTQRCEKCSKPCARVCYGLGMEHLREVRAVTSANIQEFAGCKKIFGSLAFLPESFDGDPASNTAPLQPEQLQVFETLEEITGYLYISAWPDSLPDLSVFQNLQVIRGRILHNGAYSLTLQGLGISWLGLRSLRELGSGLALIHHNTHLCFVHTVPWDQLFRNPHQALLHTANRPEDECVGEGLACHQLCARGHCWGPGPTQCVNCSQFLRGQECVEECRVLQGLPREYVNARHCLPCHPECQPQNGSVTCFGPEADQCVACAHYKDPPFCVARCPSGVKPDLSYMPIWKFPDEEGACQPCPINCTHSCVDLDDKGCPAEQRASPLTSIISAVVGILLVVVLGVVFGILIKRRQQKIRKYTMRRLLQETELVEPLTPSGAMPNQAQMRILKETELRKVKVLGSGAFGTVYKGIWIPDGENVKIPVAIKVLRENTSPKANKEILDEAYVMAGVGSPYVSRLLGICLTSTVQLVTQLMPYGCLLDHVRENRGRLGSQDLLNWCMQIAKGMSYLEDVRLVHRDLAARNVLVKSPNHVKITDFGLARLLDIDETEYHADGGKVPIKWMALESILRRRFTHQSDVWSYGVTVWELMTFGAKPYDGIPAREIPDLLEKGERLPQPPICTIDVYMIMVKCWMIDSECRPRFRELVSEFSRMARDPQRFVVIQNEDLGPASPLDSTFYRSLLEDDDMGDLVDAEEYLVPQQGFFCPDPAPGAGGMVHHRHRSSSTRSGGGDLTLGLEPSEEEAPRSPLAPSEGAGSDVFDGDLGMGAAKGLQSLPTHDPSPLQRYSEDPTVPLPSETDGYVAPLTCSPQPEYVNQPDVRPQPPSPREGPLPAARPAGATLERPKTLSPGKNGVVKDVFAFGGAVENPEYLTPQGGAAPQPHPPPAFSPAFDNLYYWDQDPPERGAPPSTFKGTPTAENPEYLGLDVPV

Consider `COc1ccc(S(=O)(=O)N2CCC(C(=O)c3ccc4c(c3)OCCO4)CC2)cc1`, for which the viability in experiment [1] is 88.5%; in experiment [3], 88.5% (inactive); in experiment [4], 61.7% (inactive); in experiment [5], 91.5% (inactive); in experiment [6] (setting [9]), 84%; in experiment [6] (setting [10]), 91.5%. Also, the Her2 level in experiment [2] is 108% (inactive). Further, in experiment [6] (H69AR cells + 2 uM doxorubicin), the differential viability (reversal) is 7.49% (inactive). For the same molecule, the inhibition is -1.95% (inactive) in experiment [7] and -8.69% (inactive) in experiment [8].
Consider `CC12CN3CC(C)(CN(C1)C3c1ccc(Br)cc1)C2` (stereo not given), for which the viability was 99% in experiment [1]; 99% (inactive) in experiment [3]; 99.2% (inactive) in experiment [4]; 102% (inactive) in experiment [5]; 89.4% in experiment [6] (setting [9]); 102% in experiment [6] (setting [10]). The Her2 level in experiment [2] was 97% (inactive). For the same molecule, the differential viability (reversal) in experiment [6] (H69AR cells + 2 uM doxorubicin) is 12.9% (inactive). Further, the figures for the inhibition in experiment [7] and in experiment [8] were -2.63% (inactive) and 2.46% (inactive), respectively.
For `CCN=C1SC(CC(=O)Nc2ccccc2)C(=O)N1CC` (stereo not given), the viability in experiment [1] is 98.5%; in experiment [3], 98.5% (inactive); in experiment [4], 122% (inactive); in experiment [5], 105% (inactive); in experiment [6] (setting [9]) it was 94.9%; in experiment [6] (setting [10]), 105%. Moreover, the Her2 level in experiment [2] was 91.5% (inactive). The differential viability (reversal) in experiment [6] (H69AR cells + 2 uM doxorubicin) is 10% (inactive). Besides, the results for the inhibition in experiment [7] and in experiment [8] were -1.92% (inactive) and -1.33% (inactive), respectively.
As for `CC(=O)Nc1ccc(S(=O)(=O)NCc2cn3c(C)csc3n2)cc1`, the viability in experiment [1] was 116%; in experiment [3] it was 116% (inactive); in experiment [4] it was 107% (inactive); in experiment [5], 102% (inactive); in experiment [6] (setting [9]), 81.3%; in experiment [6] (setting [10]) it was 102%. Also, the Her2 level in experiment [2] is 106% (inactive). Also, the differential viability (reversal) in experiment [6] (H69AR cells + 2 uM doxorubicin) was 20.4% (inactive). Besides, the figures for the inhibition in experiment [7] and in experiment [8] were -8.31% (inactive) and -3.02% (inactive), respectively.
Regarding `CCn1nnc(NC(=O)c2cc3ccccc3o2)n1`, the viability in experiment [1] was 103%; in experiment [3], 103% (inactive); in experiment [4], 97.2% (inactive); in experiment [5], 101% (inactive); in experiment [6] (setting [9]) it was 90%; in experiment [6] (setting [10]), 101%. Moreover, the Her2 level in experiment [2] is 103% (inactive). Moreover, the differential viability (reversal) in experiment [6] (H69AR cells + 2 uM doxorubicin) is 11.5% (inactive). The inhibition in experiment [7] was -4.19% (inactive); in experiment [8] it was -9% (inactive).
`Cc1cccc2cc(CN(CC3CCCO3)C(=O)c3cnccn3)c(=O)[nH]c12` (stereo not given): the viability in experiment [1] was 116%; in experiment [3], 116% (inactive); in experiment [4], 96.9% (inactive); in experiment [5], 85.1% (inactive); in experiment [6] (setting [9]), 87.9%; in experiment [6] (setting [10]) it was 85.1%. Further, in experiment [2], the Her2 level is 105% (inactive). For the same molecule, the differential viability (reversal) in experiment [6] (H69AR cells + 2 uM doxorubicin) was -2.77% (inactive). The inhibition in experiment [7] is -1.43% (inactive); in experiment [8], -0.67% (inactive).
`CCOc1ccc2nc(SCc3ccc(C(=O)OC)o3)[nH]c2c1`: the viability in experiment [1] was 77%; in experiment [3] it was 77% (inactive); in experiment [4], 89.5% (inactive); in experiment [5], 109% (inactive); in experiment [6] (setting [9]), 96.4%; in experiment [6] (setting [10]), 109%. Moreover, the Her2 level in experiment [2] is 87.5% (inactive). In experiment [6] (H69AR cells + 2 uM doxorubicin), the differential viability (reversal) is 12.7% (inactive). Moreover, the inhibition in experiment [7] is -0.4% (inactive); in experiment [8] it was -2.42% (inactive).
On to `CC1(C)Cc2noc(N)c2C(C)(C)N1OC(=O)c1ccccc1`, for which the viability was 107% in experiment [1]; 107% (inactive) in experiment [3]; 104% (inactive) in experiment [4]; 107% (inactive) in experiment [5]; 86.2% in experiment [6] (setting [9]); 107% in experiment [6] (setting [10]). Further, the Her2 level in experiment [2] was 132% (inactive). Also, the differential viability (reversal) in experiment [6] (H69AR cells + 2 uM doxorubicin) was 21.2% (inactive). Moreover, the inhibition in experiment [7] was 0% (inactive); in experiment [8] it was -5.4% (inactive).
Take `CCC(=O)N1CCc2cc(S(=O)(=O)CCC(=O)Nc3ccc(C)c(F)c3)ccc21`: the viability in experiment [1] was 100%; in experiment [3] it was 100% (inactive); in experiment [4], 91.6% (inactive); in experiment [5], 83.3% (inactive); in experiment [6] (setting [9]), 81.1%; in experiment [6] (setting [10]) it was 83.3%. Further, the Her2 level in experiment [2] was 98.5% (inactive). For the same molecule, the differential viability (reversal) in experiment [6] (H69AR cells + 2 uM doxorubicin) is 2.27% (inactive). Besides, the inhibition in experiment [7] is -4% (inactive); in experiment [8], 1.8% (inactive).
As to `CCN(C(=O)c1cc2cc3ccc(C)cc3nc2o1)c1ccc(OC)cc1`, the viability in experiment [1] was 85.5%; in experiment [3], 85.5% (inactive); in experiment [4] it was 61% (inactive); in experiment [5], 83.1% (inactive); in experiment [6] (setting [9]) it was 96%; in experiment [6] (setting [10]), 83.1%. The Her2 level in experiment [2] was 99.5% (inactive). Besides, the differential viability (reversal) in experiment [6] (H69AR cells + 2 uM doxorubicin) is -12.9% (inactive). The values for the inhibition in experiment [7] and in experiment [8] were -6.27% (inactive) and -6.39% (inactive), respectively.
Regarding `CC(=O)N1CCN(C(=O)COc2ccc(Br)cc2)CC1`, the viability in experiment [1] is 108%; in experiment [3] it was 108% (inactive); in experiment [4], 113% (inactive); in experiment [5] it was 105% (inactive); in experiment [6] (setting [9]), 84.6%; in experiment [6] (setting [10]), 105%. In addition, the Her2 level in experiment [2] is 92.5% (inactive). Moreover, the differential viability (reversal) in experiment [6] (H69AR cells + 2 uM doxorubicin) is 20.5% (inactive). In addition, the inhibition was -2.03% (inactive) in experiment [7] and 0.16% (inactive) in experiment [8].
On to `CC1CN(c2nc(-c3ccccc3)nc3ccccc23)CC(C)O1` (stereo not given), for which the viability in experiment [1] is 91%; in experiment [3], 91% (inactive); in experiment [4], 88.2% (inactive); in experiment [5], 85.4% (inactive); in experiment [6] (setting [9]), 80.9%; in experiment [6] (setting [10]), 85.4%. The Her2 level in experiment [2] was 134% (inactive). The differential viability (reversal) in experiment [6] (H69AR cells + 2 uM doxorubicin) was 4.54% (inactive). Besides, the figures for the inhibition in experiment [7] and in experiment [8] were -3.72% (inactive) and -5.67% (inactive), respectively.
Turning to `CCOC(=O)C(CCc1nnc(N)s1)C(=O)OCC`, the viability in experiment [1] is 87.5%; in experiment [3] it was 87.5% (inactive); in experiment [4], 110% (inactive); in experiment [5], 108% (inactive); in experiment [6] (setting [9]) it was 95.2%; in experiment [6] (setting [10]), 108%. Moreover, the Her2 level in experiment [2] is 89% (inactive). In addition, in experiment [6] (H69AR cells + 2 uM doxorubicin), the differential viability (reversal) is 12.8% (inactive). Further, the inhibition in experiment [7] was -4.53% (inactive); in experiment [8], -0.48% (inactive).
For the molecule `O=C(Cn1ccc2ccccc2c1=O)NCCC(=O)N1CCN(C(=O)c2ccco2)CC1`, the viability is 89.5% in experiment [1]; 89.5% (inactive) in experiment [3]; 102% (inactive) in experiment [4]; 98.1% (inactive) in experiment [5]; 91.4% in experiment [6] (setting [9]); 98.1% in experiment [6] (setting [10]). The Her2 level in experiment [2] is 109% (inactive). Besides, the differential viability (reversal) in experiment [6] (H69AR cells + 2 uM doxorubicin) was 6.74% (inactive). Besides, the inhibition was -1.6% (inactive) in experiment [7] and -2.3% (inactive) in experiment [8].
Consider `CCN(CC)S(=O)(=O)c1ccc(Br)c(OC)c1`, for which the viability was 106% in experiment [1]; 106% (inactive) in experiment [3]; 90.4% (inactive) in experiment [4]; 96.3% (inactive) in experiment [5]; 91.3% in experiment [6] (setting [9]); 96.3% in experiment [6] (setting [10]). Further, the Her2 level in experiment [2] was 84% (inactive). Besides, the differential viability (reversal) in experiment [6] (H69AR cells + 2 uM doxorubicin) was 5.01% (inactive). Also, the inhibition was -6.89% (inactive) in experiment [7] and -2.13% (inactive) in experiment [8].

The values above are taken from PubChem BioAssay.
